Here are results for 19 compounds from ChEMBL document CHEMBL3414543, “Novel series of benzoquinones with high potency against 5-lipoxygenase in human polymorphonuclear leukocytes” (Eur J Med Chem, 2015).

Assay [1] concerns the target T1, Polyunsaturated fatty acid 5-lipoxygenase (Homo sapiens, UniProt P09917).
T1 sequence (P09917 whole entry): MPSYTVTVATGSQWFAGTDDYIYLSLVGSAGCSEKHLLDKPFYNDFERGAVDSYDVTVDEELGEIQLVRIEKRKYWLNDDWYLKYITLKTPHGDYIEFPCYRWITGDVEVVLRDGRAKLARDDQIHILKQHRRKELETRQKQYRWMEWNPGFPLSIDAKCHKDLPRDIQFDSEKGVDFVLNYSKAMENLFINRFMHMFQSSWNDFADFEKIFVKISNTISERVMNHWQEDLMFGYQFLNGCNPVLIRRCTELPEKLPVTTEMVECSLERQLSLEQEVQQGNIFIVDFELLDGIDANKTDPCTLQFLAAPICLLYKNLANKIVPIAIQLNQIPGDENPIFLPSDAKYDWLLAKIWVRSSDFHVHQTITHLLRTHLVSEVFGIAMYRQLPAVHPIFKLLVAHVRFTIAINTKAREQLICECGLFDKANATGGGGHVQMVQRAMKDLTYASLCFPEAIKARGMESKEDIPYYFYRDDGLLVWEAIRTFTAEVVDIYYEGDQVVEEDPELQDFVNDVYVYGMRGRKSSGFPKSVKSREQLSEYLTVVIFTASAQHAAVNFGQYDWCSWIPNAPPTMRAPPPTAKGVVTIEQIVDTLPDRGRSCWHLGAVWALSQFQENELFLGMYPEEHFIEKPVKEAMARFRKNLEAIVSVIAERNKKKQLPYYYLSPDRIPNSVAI
Briefly: Inhibition of 5-LOX in A23187-stimulated human blood PMNL assessed as reduction in lipoxygenase products formation pre-incubated for 15 mins followed by stimulation with A23187 for 10 mins by RP-HPLC based cell based assay. In a few lines: (§1)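 Human PMNL (5 × 10⁶ in 1 ml PBS pH 7.4, 1 mg/ml glucose, 1 mM CaCl₂), preincubated 15 min at 37 °C with compound or 0.1% DMSO, then stimulated 10 min at 37 °C with A23187, with or without AA. 5-LO products measured. Values are mean ± S.E. of 3–4 independent experiments. IC₅₀ read graphically from 4–5 concentrations.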

The target of assay [2] is T1, Polyunsaturated fatty acid 5-lipoxygenase. Briefly: Inhibition of human recombinant 5-LOX expressed in Escherichia coli BL21 incubated for 10 mins in presence of arachidonic acid by RP-HPLC based cell-free assay. In a few lines:
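Recombinant human 5-LO, semi-purified from a 40,000 × g lysate supernatant on ATP-agarose, diluted in ice-cold PBS with 1 mM EDTA and 1 mM ATP. Preincubated 10 min at 4 °C with compound or 0.1% DMSO, warmed 30 s at 37 °C, then started with 2 mM CaCl₂ plus 20 µM AA. Reaction 10 min at 37 °C, stopped with cold methanol, products by RP-HPLC. IC₅₀ from 4–5 concentrations.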

Assay [3] deals with T2, Polyunsaturated fatty acid lipoxygenase ALOX15 (Homo sapiens) (UniProt P16050).
T2 sequence (whole entry): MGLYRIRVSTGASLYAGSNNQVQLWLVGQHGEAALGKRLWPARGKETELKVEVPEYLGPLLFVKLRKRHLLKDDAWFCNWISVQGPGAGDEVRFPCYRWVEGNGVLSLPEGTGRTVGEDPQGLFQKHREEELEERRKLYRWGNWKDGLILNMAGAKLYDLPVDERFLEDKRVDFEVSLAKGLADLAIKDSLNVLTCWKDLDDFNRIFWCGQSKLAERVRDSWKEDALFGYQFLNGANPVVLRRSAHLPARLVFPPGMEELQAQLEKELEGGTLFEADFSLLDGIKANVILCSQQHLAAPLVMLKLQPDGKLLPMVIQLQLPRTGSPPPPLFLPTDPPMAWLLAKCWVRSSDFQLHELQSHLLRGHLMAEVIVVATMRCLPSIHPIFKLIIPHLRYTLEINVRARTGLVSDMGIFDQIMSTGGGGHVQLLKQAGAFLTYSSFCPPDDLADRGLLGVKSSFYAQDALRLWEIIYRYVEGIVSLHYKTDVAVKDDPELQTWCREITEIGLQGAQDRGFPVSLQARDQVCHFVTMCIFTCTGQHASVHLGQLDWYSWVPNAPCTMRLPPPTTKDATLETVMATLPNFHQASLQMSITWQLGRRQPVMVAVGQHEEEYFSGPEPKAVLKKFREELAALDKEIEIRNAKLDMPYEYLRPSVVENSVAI
In words: Inhibition of 15-LOX-1 in human blood PMNL assessed as remaining activity by measuring 15-HETE synthesis at 10 uM. In a few lines:
(§2)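 PMNL isolated from heparinized blood of fasted healthy donors by dextran sedimentation and Nycoprep centrifugation, with hypotonic lysis of erythrocytes. Cells at 5 × 10⁶ in 1 ml PBS pH 7.4 with 1 mg/ml glucose and 1 mM CaCl₂, preincubated 15 min at 37 °C with compound or 0.1% DMSO vehicle, then stimulated 10 min at 37 °C. 12-HETE or 15-HETE formation measured.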

The target of assay [4] is T1, Polyunsaturated fatty acid 5-lipoxygenase. In words: Inhibition of 5-LOX in A23187-stimulated human blood PMNL assessed as reduction in lipoxygenase products formation in presence of arachidonic acid pre-incubated for 15 mins followed by stimulation with A23187 for 10 mins by RP-HPLC based cell based assay. The method, boiled down:
as §1

For assay [5], the target named is T3, Polyunsaturated fatty acid lipoxygenase ALOX12 (Homo sapiens) (UniProt P18054).
T3 sequence (whole entry): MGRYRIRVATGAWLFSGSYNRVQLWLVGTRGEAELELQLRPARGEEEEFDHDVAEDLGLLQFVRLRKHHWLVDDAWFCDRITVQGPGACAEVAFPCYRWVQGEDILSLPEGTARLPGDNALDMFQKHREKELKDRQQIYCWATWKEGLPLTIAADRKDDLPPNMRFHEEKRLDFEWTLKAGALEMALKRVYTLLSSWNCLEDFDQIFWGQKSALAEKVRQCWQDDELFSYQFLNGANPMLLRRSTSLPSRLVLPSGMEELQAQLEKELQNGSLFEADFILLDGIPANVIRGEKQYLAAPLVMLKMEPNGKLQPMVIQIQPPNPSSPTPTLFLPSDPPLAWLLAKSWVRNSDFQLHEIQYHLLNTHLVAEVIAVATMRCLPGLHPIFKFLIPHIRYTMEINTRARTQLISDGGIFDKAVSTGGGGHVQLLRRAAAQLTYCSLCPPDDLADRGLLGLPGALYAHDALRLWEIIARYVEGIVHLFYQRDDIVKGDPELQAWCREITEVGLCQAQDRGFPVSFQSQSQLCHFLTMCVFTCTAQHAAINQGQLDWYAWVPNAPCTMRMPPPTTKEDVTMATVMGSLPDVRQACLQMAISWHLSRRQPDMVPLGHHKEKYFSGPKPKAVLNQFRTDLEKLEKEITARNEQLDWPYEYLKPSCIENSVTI
In words: Inhibition of 12-LOX in human blood PMNL assessed as remaining activity by measuring 12-HETE synthesis at 10 uM. In a few lines:
as §2

For assay [6], the target named is T4, Polyunsaturated fatty acid 5-lipoxygenase (Homo sapiens) (UniProt P09917).
T4 sequence (whole entry): T1 sequence (P09917 whole entry)
Briefly: Inhibition of 5-LOX in A23187-stimulated human blood PMNL assessed as remaining activity by measuring lipoxygenase products formation at 10 uM in presence of arachidonic acid pre-incubated for 15 mins followed by stimulation with A23187 for 10 mins by RP-HPLC based cell based assay. In a few lines:
as §1

The target of assay [7] is T4, Polyunsaturated fatty acid 5-lipoxygenase (Homo sapiens). In words: Inhibition of 5-LOX in A23187-stimulated human blood PMNL assessed as remaining activity by measuring lipoxygenase products formation at 10 uM pre-incubated for 15 mins followed by stimulation with A23187 for 10 mins by RP-HPLC based cell based assay. The method, boiled down: as §1

As a reminder, the IC50 is the midpoint of a concentration-inhibition curve.

As to `CCCCCCCCCCCCCCCC1=C(O)C(=O)C=C(O)C1=O`, the IC50 was 4.3 µM in assay [1], 0.23 µM in assay [2] and greater than 10 µM in assay [4]. In addition, the results for the Activity in assay [3], in assay [5] and in assay [6] were 103%, 87.7% and 61.7%, respectively.
As to `CCCCCCCCC1=C(O)C(=O)C=C(O)C1=O`, the results for the IC50 in assay [1], in assay [2] and in assay [4] were greater than 10 µM, 0.38 µM and greater than 10 µM, respectively. Also, the Activity in assay [3] was 88.9%; in assay [5], 75.7%; in assay [6], 80.1%; in assay [7] it was 53.5%.
Consider `CC(C)=CCC/C(C)=C/CC/C(C)=C/CC1=C(O)C(=O)C=C(O)C1=O`, for which the half-inhibitory concentration (IC50) was greater than 10 µM in assay [1], 2.5 µM in assay [2] and greater than 10 µM in assay [4]. For the same compound, the Activity in assay [3] is 95.2%; in assay [5], 78.3%; in assay [6], 66.6%; in assay [7], 85.8%.
As to `CCCCCCC1=C(O)C(=O)C=C(O)C1=O`, the values for the IC50 in assay [1], in assay [2] and in assay [4] were greater than 10 µM, 4 µM and greater than 10 µM, respectively. Further, the Activity in assay [3] was 89.8%; in assay [5], 105%; in assay [6], 79.9%; in assay [7], 134%.
Consider `CCCCCCCCCCCCCCCCC1=C(OC)C(=O)C=C(OC)C1=O`, for which the IC50 is greater than 10 µM in assay [1], 1.6 µM in assay [2] and 3.5 µM in assay [4]. In addition, the Activity came out at 97.8% in assay [3], 121% in assay [5] and 80.1% in assay [7].
As for `CCCCCCCCCCC1=C(O)C(=O)C=C(O)C1=O`, the IC50 in assay [1] was found to be 2 µM; in assay [2], 0.18 µM; in assay [4] it was 7.1 µM. Besides, the Activity in assay [3] was determined as 90%; in assay [5], 76%.
As to `COC1=CC(=O)C(OC)=C(C/C=C(\C)CC/C=C(\C)CCC=C(C)C)C1=O`, the half-inhibitory concentration (IC50) in assay [1] came out at 0.31 µM; in assay [2], 1.7 µM; in assay [4], 1.2 µM. Besides, the values for the Activity in assay [3] and in assay [5] were 136% and 139%, respectively.
`CCCCCCCCCCC1=C(O)C(=O)C=C(OC)C1=O`: the IC50 in assay [1] came to 0.59 µM; in assay [2], 4.3 µM; in assay [4], 2.7 µM. Besides, the figures for the Activity in assay [3] and in assay [5] were 123% and 122%, respectively.
For `CCCCCCCCCCCCCCC1=C(OC)C(OC)=CC(=O)C1=O` the same measures were 0.12 µM, 0.04 µM, 0.09 µM, 139% and 87.3%.
Consider `CCCCCCC1=C(OC)C(=O)C=C(OC)C1=O`, for which the IC50 in assay [1] was 0.32 µM; in assay [2], 2.6 µM; in assay [4], 1.4 µM. The Activity was determined as 101% in assay [3] and 102% in assay [5].
Turning to `CCCCCCCCCCCCCC1=C(OC)C(=O)C=C(OC)C1=O`, the IC50 in assay [1] was 0.23 µM; in assay [2] it was 0.26 µM; in assay [4] it was 0.31 µM. The results for the Activity in assay [3] and in assay [5] were 84.1% and 58.8%, respectively.
As to `COC1=CC(=O)C(OC)=C(C/C=C(\C)CCC=C(C)C)C1=O`, the IC50 in assay [1] came to 0.45 µM; in assay [2], 3.3 µM; in assay [4], 1.6 µM. Besides, the Activity in assay [3] is 127%; in assay [5] it was 90.3%.
Regarding `CCCCCCCCC1=C(O)C(=O)C=C(OC)C1=O`, the values for the IC50 in assay [1], in assay [2] and in assay [4] were greater than 10 µM, 3 µM and greater than 10 µM, respectively. The Activity was determined as 105% in assay [3], 86.8% in assay [5], 72.9% in assay [6] and 73.5% in assay [7].
For `CCCCCCCCCCCCCCCC1=C(OC)C(=O)C=C(OC)C1=O`, the IC50 in assay [1] was determined as 0.39 µM; in assay [2] it was 0.27 µM; in assay [4], 0.86 µM. For the same compound, the Activity stood at 115% in assay [3] and 87.3% in assay [5].
As to `CC(C)=CCC/C(C)=C/CC1=C(O)C(=O)C=C(O)C1=O`, the IC50 in assay [1] was greater than 10 µM; in assay [2], 1.8 µM; in assay [4], greater than 10 µM. Moreover, the Activity is 92% in assay [3], 80.5% in assay [5], 81.9% in assay [6] and 114% in assay [7].
On to `COC1=CC(=O)C(=O)C(C/C=C(\C)CC/C=C(\C)CCC=C(C)C)=C1OC`, for which the results for the IC50 in assay [1], in assay [2] and in assay [4] were 0.15 µM, 0.3 µM and 0.1 µM, respectively. Further, the Activity is 174% in assay [3] and 211% in assay [5].
Turning to `CCCCCCCCCCCCC1=C(O)C(=O)C=C(OC)C1=O`, the IC50 came to 0.56 µM in assay [1], 0.74 µM in assay [2] and 1.1 µM in assay [4]. Moreover, the figures for the Activity in assay [3] and in assay [5] were 116% and 148%, respectively.
Consider `CCCCC1=C(OC)C(=O)C=C(OC)C1=O`, for which the IC50 in assay [1] came to 3.4 µM; in assay [2] it was 3.3 µM; in assay [4], 7.9 µM. In addition, the Activity in assay [3] and in assay [5] was 103% throughout.
On to `CCCCCCCCC1=C(OC)C(OC)=CC(=O)C1=O`, for which the IC50 was 0.38 µM in assay [1], 0.33 µM in assay [2] and 0.82 µM in assay [4]. Also, the figures for the Activity in assay [3] and in assay [5] were 102% and 59.3%, respectively.
